Bioassay records from PubChem BioAssay.
Compounds with a hit are over-represented: about 4.9% of the library has one in this group of screens.
PHOSPHO1 inh: blocks human PHOSPHO1 phosphatase activity | recombinant PHOSPHO1, absorbance phosphatase assay | Q8TCT1 | hit rate 1.1% among 290,000 | inhibition, % at 13.3 µM; in the data active = inhibition above about 60%
Target sequence (Q8TCT1 whole entry, looked up): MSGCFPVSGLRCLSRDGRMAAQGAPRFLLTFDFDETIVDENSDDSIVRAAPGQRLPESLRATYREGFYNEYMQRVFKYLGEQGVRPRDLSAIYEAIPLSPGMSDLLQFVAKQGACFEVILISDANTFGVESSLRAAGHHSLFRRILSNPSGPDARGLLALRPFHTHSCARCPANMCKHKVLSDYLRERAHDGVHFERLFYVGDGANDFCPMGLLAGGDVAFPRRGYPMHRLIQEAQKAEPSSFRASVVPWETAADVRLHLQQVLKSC
CHT block: inhibits the human high affinity choline transporter. CHT-expressing cells, membrane potential dye, choline response; hits give low values. B-score at 10 µM. hit rate 0.86% among 310,000. AID 488975;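 active = B-score over 3 SD under the library average, and starting fluorescence ratio not unusually high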;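 also: choline stimulus applied at its EC90 after an EC20 pre-addition; B-score computed on integrated fluorescence ratio after choline addition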
Lipid droplet: hepatic lipid droplet formation modulation; AML12 mouse hepatocytes, oleate lipid droplets, BODIPY imaging; AID 1656; hit rate 0.4% among 240,000; inhibition, % at 6.5 µM;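 active = lipid droplet intensity inhibited by at least 50%, with more than 500 cells counted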
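Assay system: AML12 mouse liver cells | Compound dosing: One dose, 6.5 µM compound | Read-out basis: Droplet intensity reduction, % inhibition | Measured by: Fluorescence imaging, 20x objective, two fields per well | Schedule: Overnight treatment with compound plus oleate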
CHT allo act: allosterically activates the human high affinity choline transporter; Q9GZV3; CHT-expressing cells, membrane potential dye, choline EC20; hits give high values; LV-AA mutant CHT in HEK293 cells; B-score at 10 µM; hit rate 0.49% among 310,000; AID 488977;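 active = initial fluorescence not abnormally high and integrated response B-score, plate-corrected, over 3 SD above library mean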
HSF1 activator: increases HSF-1 driven luciferase reporter signal; activation, % at 9 µM; hit rate 1.7% among 300,000; NIH3T3-HGL HSF-1 luciferase reporter, MG132, 8 h; 100% = twice DMSO control signal;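 active = mean replicate activation of at least 50% with a set share of replicates each reaching 50%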;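 also: 0% = median of the neutral control wells and 100% = twice that signal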
HSF1 inh: HSF1 inhibition; NIH3T3-HGL HSE-luciferase, MG132-induced, luminescence 8 h; hits give low values; activity change, negative = inhibition, % at 7.5 µM (by protocol); hit rate 0.77% among 300,000;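 active = more than half of replicate wells show activity change below -50%, luminescence cut by over half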;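 also: luciferase reports HSF-1 transcriptional activity via heat shock element; 0% = median of DMSO wells and -100% = zero luminescence signal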
Active calls of the source: *; i = inactive; · = not tested or not shown.

SMILES | PHOSPHO1 inh | CHT block | Lipid droplet | CHT allo act | HSF1 activator | HSF1 inh
CC(C)(C)OC(=O)N1CSC[C@H]1C(=O)NC[C@H](CC(=O)O)c1ccc(Cl)cc1 | 29 | i | 2 | i | 82* | 39
CC1CN(C(=O)C2CCCC2)C(C)CN1C(=O)C1CCCC1 (stereo not given) | 60* | i | -14 | i | 5 | -4
CCOC(=O)c1ccc(NC(=O)Cn2ncc(Cl)c(Cl)c2=O)cc1 | -6 | i | 24 | i | -94 | -94*
COC(=O)c1nnn(CC(=O)NC(=O)Nc2ccc(F)cc2)c1C(=O)OC | 2 | i | 1 | i | 55* | 5
O=C(/C=C/c1cc([N+](=O)[O-])ccc1OC(F)F)Nc1cccc([N+](=O)[O-])c1 | 45 | i | 12 | i | -79 | -73*
CCOC(=O)C1(CC2CCCCO2)CCN(Cc2nc3ccccc3[nH]2)CC1 (stereo not given) | 28 | i | 2 | i | -97 | -97*
Cc1ccc(/C=N/NC(=O)c2cc(-c3ccncc3)nc3ccccc23)o1 | · | · | -156 | · | -20 | -19
CS(=O)(=O)N(CC(=O)NCCSC1CCCCC1)c1ccc2c(c1)OCO2 | 29 | i | 0 | i | -74 | -67*
Cc1cc2c(cc(C(=O)NCc3cccnc3)n2Cc2ccc(Cl)cc2)o1 | -11 | i | -2 | i | 12 | 6
Cc1ccc(C(=O)N/C(=C\c2ccc(-c3ccccc3[N+](=O)[O-])o2)C(=O)NCCCN2CCOCC2)cc1 | -14 | i | -13 | i | 58* | 20
COc1ccc(N=C2SC(C(=O)N3CCN(c4ccccc4)CC3)CC(=O)N2C)cc1 (stereo not given) | 8 | i | -16 | i | -82 | -77*
CCOC(=O)NC(Nc1sc2c(c1C(N)=O)CCCC2)(C(=O)OCC)C(F)(F)F (stereo not given) | 73* | i | · | i | -11 | 0
CC(C)(C)NCC(O)CON=C1c2ccccc2-c2ccccc21 (stereo not given) | -18 | i | 3 | i | -38 | -20
COc1ccc(-n2c(SCC(=O)NC3CCCCC3)nc3ccsc3c2=O)cc1 | 18 | i | · | i | -2 | 2
Cn1c(N)c(C#N)c2c(c1=S)CSC(C)(C)C2 | 91* | i | · | i | 0 | 8
COc1ccc(/C=C/C(=O)OCC(=O)Nc2ccc(Cl)cc2F)cc1S(=O)(=O)N1CCOCC1 | 7 | i | 5 | i | 25 | 17
O=C(O)/C=C/c1cn(-c2ccccc2)nc1-c1ccccc1 | 26 | i | -1 | i | 17 | 0
CN(C)c1ccc(NS(=O)(=O)c2cc(Cl)ccc2Cl)cc1 | -15 | i | 0 | i | -61 | -56*
Cc1cnc(NC(=O)c2ccc3c(c2)C(=O)N(Cc2cccnc2)C3=O)s1 | 63* | i | 3 | i | -2 | 6
O/N=C/c1cc(Br)cc(Br)c1OCc1ccccc1 | -20 | i | -23 | i | 9 | 4
CCOC(=O)c1sc(NC(=O)Nc2ccccc2F)nc1C | -5 | i | 16 | i | -80 | -74*
COc1nc(C#N)c(N2CCOCC2)o1 | 21 | i | 1 | i | 9 | -4
COc1cccc(N/C(SCc2ccccc2F)=C(/C#N)C(=O)NCc2cccs2)c1 | 8 | i | -14 | i | 63* | 28
NC(=O)c1ccc(-n2nnnc2Oc2ccc(Br)cc2)cc1 | 28 | i | -28 | i | 3 | 2
CCCn1c(C)cc(C(=O)CSc2nc3nc(C)cc(C)n3n2)c1C | -15 | i | -7 | i | 6 | 6
SMILES | PHOSPHO1 inh | CHT block | Lipid droplet | CHT allo act | HSF1 activator | HSF1 inh
Cc1nc(NC(=S)NC(=O)c2ccccc2)sc1C | 2 | i | 4 | i | 22 | 15
COC(=O)c1ccc(N2CCN(C)CC2)c(NC(=O)COc2ccccc2Cl)c1 | 10 | i | -5 | i | 12 | 7
Cc1ccc(NC(=O)CSc2ccc(-c3cccnc3)nn2)c(C)c1 | 73* | i | -1 | i | 7 | -1
Cc1ccc(-n2nnnc2-c2nc3ccccc3s2)cc1 | 3 | i | -10 | i | -16 | -5
COc1ccc(O)c(C(=O)c2cc(C#N)c(=O)n(CC3CCCO3)c2)c1 (stereo not given) | 64* | i | · | i | 29 | 3
C(#Cc1ccccc1)CN1CCCCC1 | 53 | i | 11 | i | -8 | 1
Cc1cc(C)nc(-n2nc(C)c(Sc3ccc(F)cc3)c2N)n1 | 7 | i | · | i | 62* | 31
COc1ccc(-n2c(SC3CCOC3=O)nc3ccccc3c2=O)cc1OC (stereo not given) | 66* | i | · | i | 6 | 3
CCN(CC)c1ccc(NC(=O)c2ccc(Br)o2)cc1 | 71* | i | · | i | 50 | 30
CNC(=O)c1ccsc1NC(=O)CS(=O)(=O)c1ccc(Cl)cc1 | 64* | i | -31 | i | 15 | -2
CCOc1ccc(NCc2nnc(SCC(=O)Nc3cc(C)on3)n2-c2ccccc2OC)cc1 | -23 | i | -15 | i | -47 | -36
Cc1ccc(/C=C/C(=O)c2ccc([N+](=O)[O-])o2)cc1 | · | i | · | i | 29 | 32
O=S1(=O)CCC(NC(=S)Nc2ccccc2)C1 (stereo not given) | 28 | i | -1 | i | 0 | 0
COc1ccc(C2C3=C(NCCN=C3c3ccccc3)C(=O)N2c2ccccc2)c(OC)c1 (stereo not given) | -1 | i | 1 | i | -2 | -9
NC(=O)C1(N2CCCCC2)CCN(C(=O)CSc2nc3ccccc3o2)CC1 | · | i | · | i | -10 | -7
O=[N+]([O-])c1cccc(-c2noc(-c3cccs3)n2)c1 | 16 | i | 2 | i | 57* | 43
Cc1ccc(C(=O)N2CCCC(Nc3ccc(F)cc3)C2)cc1C (stereo not given) | -2 | i | -8 | i | -76 | -71*
CC(C)[C@H](NC(=O)C1CCN(C(=O)[C@H](Cc2ccccc2)NC(=O)OC(C)(C)C)CC1)C(=O)O | 61* | i | -4 | i | -15 | 1
COc1ccc2c(c1)C(=O)[C@@H](OC(=O)NCc1ccc3c(c1)OCO3)[C@H](c1ccc(OC)c(Br)c1)O2 | 1 | · | -44 | · | · | ·
O=C(NCCN1CCCC1)c1cccc(Cl)c1 | 60* | i | -4 | i | -14 | -7
CN(Cc1cnn(C)c1)S(=O)(=O)c1cccc([N+](=O)[O-])c1 | 58 | i | 9 | i | 11 | -8
COC(=O)c1ccc(-c2nc3cc(Cl)c(N)cc3s2)cc1 | 4 | i | -8 | i | -65 | -57*
Cc1ccc2ncnc(Nc3cccc([N+](=O)[O-])c3)c2c1 | 44 | i | 22 | i | -11 | -1
CCn1c2ccccc2c2cc(NC(=O)CSc3nnc(-c4ccc(OC)c(OC)c4)n3N)ccc21 | 45 | i | · | i | 5 | -2
Oc1ccc(-c2nc3ccc4ccccc4c3c3c2CCC3)cc1O | -10 | i | 1 | i | 61* | 25
COc1ccc(NC(=O)CS(=O)CC(=O)Nc2cccc3cccnc23)cc1 (stereo not given) | 23 | i | -16 | i | -8 | -5
